Screening data deposited in PubChem BioAssay by Johns Hopkins Ion Channel Center.
Most compounds without a hit are left out; they make up all but 2.3% or so of the library.
TRPC4 agonist = activators of mouse TRPC4 channel, primary screen, Fluo4 calcium, HEK293 TRPC4beta/mu-opioid cells. Fluo4 calcium fluorescence; active compounds read high. actives 0.49% (n = 310,000). B-score at 10 µM;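 active means B-score above 5 SD of library B-scores, and initial fluorescence ratio not above library mean plus 5 SD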;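 further: positive B-score marks a calcium rise read as TRPC4 activation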
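Technique: kinetic Fluo4 calcium fluorescence; Test system: TRPC4beta and mu-opioid receptor HEK293 stable cells; Measure: B-scored integrated calcium fluorescence ratio; Benchmarks: low control buffer alone, high control maximal DAMGO; Schedule: 45 min room-temperature Fluo4 loading, 110 s read.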
TRPC4 PAM = positive allosteric modulators of TRPC4, primary screen, cell-based, mouse TRPC4beta, HEK293 mu-opioid, Fluo-4 calcium | actives 0.42% (n = 310,000) | B-score at 10 µM | DAMGO EC20, Fluo-4 Ca2+ flux; active compounds read high | AID 2227, 2009 | Short transient receptor potential channel 4 (Mus musculus), Q9QUQ5;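 active means B-score of calcium response area above 5 SD of library B-scores, with initial fluorescence ratio within 5 SD of library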;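 further: B-score of integrated fluorescence ratio over time as area under calcium response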
TRPC4 inh = inhibitors of mouse TRPC4 channel, primary screen, Fluo4 calcium, HEK293 TRPC4beta/mu-opioid cells. B-score at 10 µM. DAMGO-evoked Fluo4 calcium flux; active compounds read low. actives 0.39% (n = 300,000). AID 2247, 2010;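 active means B-score over 3 SD under the library average, no early fluorescence shift, positive overall ratio signal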
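Material: HEK293 cells with stable TRPC4beta plus mu-opioid receptor expression / Probe or stimulus: DAMGO in two steps, submaximal then maximal / Compound: single concentration per test compound / Technique: kinetic Fluo4 fluorescence imaging of calcium influx / Read-out: per-well B score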
TRPC6 inh = mouse TRPC6 channel inhibitors, primary screen, cell-based, HEK293, membrane potential dye; Short transient receptor potential channel 6 (Mus musculus), Q61143; ACh-evoked depolarization; active compounds read low; B-score at 10 µM; actives 1.1% (n = 310,000); AID 2553, 2010;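 active means B-score under library mean minus 3 SD, initial fluorescence not abnormally high, positive integrated signal ratio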;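 further: B-score derived from integrated fluorescence ratio over the kinetic read; more negative B-score means stronger inhibition of depolarization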
TRPC6 act = mouse TRPC6 channel activators, primary screen, cell-based, HEK293, membrane potential dye; Short transient receptor potential channel 6 (Mus musculus), Q61143; HEK293-TRPC6 membrane potential dye fluorescence; active compounds read high; B-score at 10 µM; actives 0.13% (n = 310,000);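 active means B-score of the integrated fluorescence ratio above library mean plus 3 SD, and starting fluorescence ratio within library mean plus 5 SD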;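 further: higher score means more depolarization so channel activation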
Numbers without * were called inactive; i = inactive.

SMILES	TRPC4 agonist	TRPC4 PAM	TRPC4 inh	TRPC6 inh	TRPC6 act
CCCCN1C(=O)NC(=O)C2(Cc3c(nc4ccccn4c3=O)N3CCc4ccccc4C32)C1=O (stereo unspecified)	i	57*	i	i	i
CC(=O)N1N=C2C3CCN(CC3)C2C1c1cccc2ccccc12 (stereo unspecified)	i	i	i	i	i
COc1ccc(CNCCc2ccc3c(c2)OCO3)cc1Br	107*	i	i	i	i
Cc1ccc(N(C)C(=O)Oc2ccc(C(=O)c3ccc(Cl)cc3)cc2)cc1	i	i	i	i	i
OCC12CO[C@@H]3c4ccccc4[C@H](OC1)N32 (stereo partly specified)	i	i	i	i	i
CN1CCN(c2ccc(NC(=O)Oc3ccccc3)cc2)CC1	i	i	i	i	i
CN1CCN(c2ccc(N)cc2Cl)CC1	i	i	i	i	i
COc1ccc(NP(=O)(Nc2ccc(OC)cc2)Oc2ccccc2)cc1	i	12*	i	i	i
CCC1(C(=O)c2ccc(C)cc2)C2c3ccccc3OC(=O)C21C(=O)O (stereo unspecified)	i	i	i	i	i
CC(=O)c1c(C)n(C2CCCCC2)c2ccc(O)cc12	i	i	i	i	i
O=C(c1cccc2ccccc12)C1CCCN(C2CCC2)C1 (stereo unspecified)	i	10*	i	i	i
NS(=O)(=O)OC(CCc1ccccc1)C(Cl)(Cl)Cl (stereo unspecified)	i	12*	i	i	i
Cn1c(O)c(/C=N/c2ccccn2)c(=O)n(C)c1=O	i	i	i	i	i
COc1cccc(O)c1CN1CCCC(C(=O)c2sccc2C)C1 (stereo unspecified)	i	i	-9*	i	i
CCCCC/C(=N/O)c1c(C)[nH]c2ccccc12	i	i	i	i	i
COc1cccc(CNCCc2ccccc2)c1OC	i	i	i	i	i
O=C(CN1CCCC1)Nc1ccc(Cl)cc1C(=O)c1ccccc1	i	i	-6*	i	i
O=C1NC(=O)C(=Cc2coc3ccc(O)cc3c2=O)C(=O)N1	i	i	i	i	i
CC(C)(C)c1nc(NCc2ccc3c(c2)OCO3)c2nnn(Cc3ccccc3Cl)c2n1	i	i	i	i	i
Cc1ccccc1NC1(C#N)CCCCC1	i	i	i	i	i
O=C(CCCc1ccccc1)NCCc1cnc[nH]1	143*	i	i	i	i
C#CCN1C(=O)C2(C(C#N)=C(N)OC(C)=C2C(=O)OCc2ccccc2)c2ccccc21 (stereo unspecified)	i	29*	i	i	i
COc1ccc(C(=O)C2CCCN(Cc3cnc(C)s3)C2)cc1OC (stereo unspecified)	i	i	i	i	i
Clc1ccc(N2CCNCC2)nn1	i	22*	i	i	i
COC(=O)C1=C(c2cc3ccccc3o2)C[C@@H]2CC[C@H]1N2C(=O)N1CCOCC1	i	i	i	i	i
SMILES	TRPC4 agonist	TRPC4 PAM	TRPC4 inh	TRPC6 inh	TRPC6 act
CN1CCN(c2c(N)c(=O)oc3ccccc23)CC1	i	10*	i	i	i
FC(F)(F)c1ccccc1CNCCc1c[nH]c2ccccc12	i	i	i	i	i
Cc1cc(N2CCNCC2)nc2ccccc12	i	13*	i	i	i
Clc1ccc2c(c1)C(OC1CN3CCC1CC3)c1ccccc1CS2 (stereo unspecified)	i	i	i	i	i
O=P(Nc1ccccc1)(Nc1ccccc1)Oc1ccc(Cl)cc1	i	10*	i	i	i
CC(C)(C)N1Cc2ccccc2C1=N	i	i	i	i	i
COc1ccc(C(=O)C2CCCN(Cc3ccc(C)s3)C2)c(OC)c1 (stereo unspecified)	i	i	i	i	i
COc1ccc(Br)cc1CNCCc1ccc2c(c1)OCO2	i	i	i	i	i
CCNC(=O)[C@H]1O[C@@H](n2cnc3c(N)ncnc32)[C@H](O)[C@@H]1O	49*	i	i	i	i
CN1CCN(c2ccc([N+](=O)[O-])cc2Cl)CC1	i	27*	i	i	i
Oc1ccc(C2=CCNCC2)cc1O	i	i	i	i	i
COc1ccc(CCNCc2ccc(SC)cc2)cc1	101*	i	i	i	i
CC(Cc1ccccc1)N1C(=O)c2ccccc2C1=O (stereo unspecified)	i	i	i	i	i
CC(Cc1ccccc1)NCC(=O)Nc1cc(N(C)C)nc2ccccc12 (stereo unspecified)	i	i	-6*	i	i
CCOc1cc(CNCCc2c[nH]c3ccccc23)cc(Cl)c1OCC	46*	i	i	i	i
O=C1C2CCCN2C(c2ccncc2)N1c1ccc(Cl)c(Cl)c1 (stereo unspecified)	i	11*	i	i	i
CCn1cc(CN2CCCC(C(=O)c3cccc(OC)c3)C2)c(C)n1 (stereo unspecified)	53*	i	i	i	i
CC(N)Cc1c[nH]c2cc3c(cc12)OCCO3 (stereo unspecified)	143*	i	i	i	i
CCCn1cc(CN2CCCC(C(=O)c3cccc(OC)c3)C2)c(C)n1 (stereo unspecified)	i	i	i	i	i
O=C(C[N+]12CCC(CC1)C(C(O)(c1ccccc1)c1ccccc1)C2)c1ccc(Br)cc1 (stereo unspecified)	i	i	i	i	i
Cc1c(N)c(C)c([N+](=O)[O-])c(C)c1[N+](=O)[O-]	i	i	-6*	i	i
COc1cccc(CNCCc2ccc(F)cc2)c1	i	i	i	i	i
